ChEMBL document CHEMBL5380787, “Optimized M24B Aminopeptidase Inhibitors for CARD8 Inflammasome Activation” (J Med Chem, 2023)
Active and inactive are the calls of the source. The rule behind the calls is not given here.

Key:
MV4-11 [1] = assay: Cytotoxicity against human MV4-11 cells assessed as reduction in cell viability incubated for 24 hrs by celltiter-glo assay; type: functional, cell-based; conditions: MV4-11, 24 h
Procedure, shortened: (§1)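 MV4;11 cells (WT or CASP1−/−), grown in RPMI 1640 with 10% FBS at 37 °C, 5% CO2, plated 2000 cells/well, dosed by pintool across 100 μM to 15.2 nM in three-fold steps for 24 h. Viability by CellTiter-Glo luminescence after 2 min shaking and 10 min at 25 °C. IC50 as mean ± SEM of three biological replicates.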

MV4-11 [2] = assay: Cytotoxicity against CASP1 knockout human MV4-11 cells assessed as reduction in cell viability incubated for 24 hrs by celltiter-glo assay; type: functional, cell-based; conditions: MV4-11, 24 h; procedure, shortened: as §1
OCI-AML2 [3] = assay: Induction of cell death in human OCI-AML2 cells assessed as reduction in cell viability incubated for 24 hrs by celltiter-glo assay; type: functional, cell-based
Procedure, shortened: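 OCI-AML2 cells, WT or CARD8−/−, were grown in RPMI 1640 with 10% FBS and plated at 2000 cells/well. Compound was added over a range of concentrations for 24 h, and viability was then read by CellTiter-Glo luminescence. Means ± SEM, n = 3.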

MV4-11 [4] = assay: Induction of pyroptosis in CARD8 knockout human MV4-11 cells assessed as LDH release at 20 uM incubated for 24 hrs; type: functional, cell-based
Procedure, shortened: (§2)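 Cells (MV4;11, OCI-AML2 or THP-1; WT or the knockout named) plated at 5 × 10^5 cells/well and exposed to 20 μM compound for 24 h. LDH in the supernatant was measured relative to a Triton X-100 lysis control. For immunoblots, cells were washed in PBS, sonicated, protein-normalized, run on SDS-PAGE and probed for GSDMD cleavage. n = 3.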

OCI-AML2 [5] = assay: Induction of pyroptosis in CARD8 knockout human OCI-AML2 cells assessed as LDH release at 20 uM incubated for 24 hrs; type: functional, cell-based; procedure, shortened: as §2
THP-1 [6] = assay: Induction of pyroptosis in CARD8 knockout human THP-1 cells assessed as LDH release at 20 uM incubated for 24 hrs; type: functional, cell-based; procedure, shortened: as §2
MV4-11 [7] = assay: Induction of pyroptosis in human MV4-11 cells assessed as GSDMD cleavage at 20 uM incubated for 24 hrs by immunoblot analysis; type: functional, cell-based; procedure, shortened: as §2
MV4-11 [8] = assay: Induction of pyroptosis in CARD8 knockout human MV4-11 cells assessed as GSDMD cleavage at 20 uM incubated for 24 hrs by immunoblot analysis; type: functional, cell-based; procedure, shortened: as §2
OCI-AML2 [9] = assay: Induction of pyroptosis in human OCI-AML2 cells assessed as GSDMD cleavage at 20 uM incubated for 24 hrs by immunoblot analysis; type: functional, cell-based; procedure, shortened: as §2
OCI-AML2 [10] = assay: Induction of pyroptosis in CARD8 knockout human OCI-AML2 cells assessed as GSDMD cleavage at 20 uM incubated for 24 hrs by immunoblot analysis; type: functional, cell-based; procedure, shortened: as §2
THP-1 [11] = assay: Induction of pyroptosis in CARD8 knockout human THP-1 cells assessed as GSDMD cleavage at 20 uM incubated for 24 hrs by immunoblot analysis; type: functional, cell-based; procedure, shortened: as §2
RAW264.7 [12] = assay: Induction of pyroptosis in mouse RAW264.7 cells expressing NLRP1B allele 1 assessed as LDH release at 20 uM incubated for 24 hrs; type: functional, cell-based
Procedure, shortened: (§3)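 RAW264.7 cells, grown in DMEM with 10% FBS, plated at 5 × 10^5 cells/well and exposed to 20 μM compound for 24 h. Supernatant LDH was measured relative to a Triton X-100 lysis control; lysates were immunoblotted for GSDMD cleavage. n = 3.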

BMDM = assay: Induction of pyroptosis in C57BL/6J mouse BMDM cells expressing NLRP1A and NLRP1B allele 2 assessed as GSDMD clevage at 20 uM incubated for 24 hrs by immunoblot analysis; type: functional, cell-based
Procedure, shortened: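 Bone marrow cells from femurs and tibias of 7–12-week-old C57BL/6J mice were RBC-lysed and differentiated for 6 days at 37 °C in DMEM with 10% FBS and 15–20% L-cell medium, then replated. Cells were exposed to 20 μM compound for 24 h. Read-outs were LDH release against a lysis control and GSDMD immunoblot.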

RAW264.7 [13] = assay: Induction of pyroptosis in mouse RAW264.7 cells expressing NLRP1B allele 1 assessed as GSDMD clevage at 20 uM incubated for 24 hrs by immunoblot analysis; type: functional, cell-based; procedure, shortened: as §3
THP-1 [14] = assay: Induction of pyroptosis in PEPD knockout human THP-1 cells assessed as LDH release at 20 uM incubated for 24 hrs; type: functional, cell-based; procedure, shortened: as §2
HEK-293T [15] = assay: Induction of pyroptosis in human HEK293T cells expressing CASP1 and GSDMD cotransfected with dTAG-CARD8ZUC and CARD8 FIIND S297A assessed as destabilization of DPP9-CARD8 ternary complex by measuring LDH release at 20 uM incubated for 6 hrs in presence of dTAG13; type: functional, cell-based
HEK-293T [16] = assay: Induction of pyroptosis in human HEK293T cells expressing CASP1 and GSDMD cotransfected with dTAG-CARD8ZUC and CARD8 FIIND S297A assessed as destabilization of DPP9-CARD8 ternary complex by measuring GSDMD clevage at 20 uM incubated for 6 hrs in presence of dTAG13 by immunoblot analysis; type: functional, cell-based
[17] = Stability in human MV4-11 cells assessed as retention time of parent compound incubated for 24 hrs by LC/MS analysis; type: ADME, cell-based; conditions: mv4-11, 24 h
Procedure, shortened: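 Compound was held in MV4;11 conditioned medium for 24 h at 37 °C, then LC/MS was run, recording the retention times of the parent ester and its free acid.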

Xaa-Pro aminopeptidase 1 = Xaa-Pro aminopeptidase 1 (Homo sapiens, UniProt Q9NQW7); assay: Inhibition of 6-His tagged XPNPEP1 (unknown origin) expressed in Escherichia coli Rosetta DE3 cells using H-Lys(abz)-Pro-Pro-pNA as substrate at 20 uM incubated for 60 mins by fluorescence based analysis relative to control
Xaa-Pro aminopeptidase 1, sequence (Q9NQW7 whole entry): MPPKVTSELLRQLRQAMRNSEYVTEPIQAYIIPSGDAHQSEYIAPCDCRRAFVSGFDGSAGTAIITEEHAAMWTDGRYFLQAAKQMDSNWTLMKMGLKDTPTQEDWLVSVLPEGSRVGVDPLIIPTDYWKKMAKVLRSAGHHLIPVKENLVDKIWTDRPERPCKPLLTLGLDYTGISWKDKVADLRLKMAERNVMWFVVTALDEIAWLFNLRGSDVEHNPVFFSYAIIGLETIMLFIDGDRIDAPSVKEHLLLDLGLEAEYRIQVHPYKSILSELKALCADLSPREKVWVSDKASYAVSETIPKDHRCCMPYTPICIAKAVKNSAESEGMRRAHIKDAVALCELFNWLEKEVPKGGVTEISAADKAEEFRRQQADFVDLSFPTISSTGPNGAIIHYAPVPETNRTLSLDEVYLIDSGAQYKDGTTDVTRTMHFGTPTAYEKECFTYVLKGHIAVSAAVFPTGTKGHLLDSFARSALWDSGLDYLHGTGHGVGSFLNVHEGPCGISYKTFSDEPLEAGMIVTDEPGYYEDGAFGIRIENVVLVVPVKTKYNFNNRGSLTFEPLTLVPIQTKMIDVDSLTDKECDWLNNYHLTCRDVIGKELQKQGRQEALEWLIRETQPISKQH
Procedure, shortened: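 His6-tagged XPNPEP1 was expressed in E. coli Rosetta DE3 (IPTG, 16 h, 37 °C) and purified on TALON resin. Enzyme at 3.5 nM was exposed to compound, then H-Lys(abz)-Pro-Pro-pNA was added at 100 μM final. Fluorescence (Ex/Em 320/410) was followed for 60 min. Single-point inhibition used 20 μM; IC50 as mean ± SEM of three biological replicates.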

THP-1 [18] = assay: Induction of pyroptosis in PEPD/XPNPEP1 knockout human THP-1 cells assessed as LDH release at 20 uM incubated for 24 hrs; type: functional, cell-based; procedure, shortened: as §2
THP-1 [19] = assay: Induction of pyroptosis in PEPD/XPNPEP1 knockout human THP-1 cells assessed as GSDMD clevage at 20 uM incubated for 24 hrs by immunoblot analysis; type: functional, cell-based; procedure, shortened: as §2
[20] = Drug metabolism in human MV4-11 cell culture supernatant assessed as (S)-1-((2S,3R)-3-amino-2-hydroxy-5-methylhexanoyl)pyrrolidine-2-carboxylic acid formation measured within 30 mins by LC-MS analysis; type: ADME, cell-based; conditions: mv4-11, 0.5 h

| Structure (SMILES) | IC50 (MV4-11 [1]) | IC50 (MV4-11 [2]) | Activity (OCI-AML2 [3]) | Activity (MV4-11 [4]) | Activity (OCI-AML2 [5]) | Activity (THP-1 [6]) | Activity (MV4-11 [7]) | Activity (MV4-11 [8]) | Activity (OCI-AML2 [9]) | Activity (OCI-AML2 [10]) | Activity (THP-1 [11]) | Activity (RAW264.7 [12]) | Activity (BMDM) | Activity (RAW264.7 [13]) | Activity (THP-1 [14]) | Activity (HEK-293T [15]) | Activity (HEK-293T [16]) | inhibition (Xaa-Pro aminopeptidase 1) | Activity (THP-1 [18]) | Activity (THP-1 [19]) | other results |
| --- | --- | --- | --- | --- | --- | --- | --- | --- | --- | --- | --- | --- | --- | --- | --- | --- | --- | --- | --- | --- | --- |
| COC(=O)[C@H](CC(C)C)NC(=O)[C@@H]1CCCN1C(=O)[C@@H](O)[C@H](N)CC(C)C | 0.27 µM | > 20 µM | Active | inactive | inactive | inactive | Active | inactive | Active | inactive | inactive | inactive | inactive | inactive | Active | Active | Active | 74% | inactive | inactive | Retention_time [17]: 2.82 min |
| COC(=O)[C@@H]1CCCN1C(=O)[C@@H](O)[C@H](N)CC(C)C | 2.2 µM | > 100 µM | Active | inactive | inactive | inactive | Active | inactive | Active | inactive | inactive | inactive | inactive | inactive | Active | Active | Active | 96% | inactive | inactive | Drug metabolism [20]: Metabolite_Detected |
